Results as given in ChEMBL document CHEMBL3734738, “A structure-activity relationship of non-peptide macrocyclic histone deacetylase inhibitors and their anti-proliferative and anti-inflammatory activities” (Bioorg Med Chem, 2015).
The source made the active and inactive calls. The calls are words filed in the database; no cut-off is given here.

Legend:
[1] = target: T1, Protein deacetylase HDAC6 (Homo sapiens, UniProt Q9UBN7); test: Inhibition of recombinant HDAC6 (unknown origin) expressed in Escherichia coli BL21(DE3) after 60 mins using trichostatin A by label-free mass spectrometry-based SAMDI assay
T1 sequence (Q9UBN7 whole entry): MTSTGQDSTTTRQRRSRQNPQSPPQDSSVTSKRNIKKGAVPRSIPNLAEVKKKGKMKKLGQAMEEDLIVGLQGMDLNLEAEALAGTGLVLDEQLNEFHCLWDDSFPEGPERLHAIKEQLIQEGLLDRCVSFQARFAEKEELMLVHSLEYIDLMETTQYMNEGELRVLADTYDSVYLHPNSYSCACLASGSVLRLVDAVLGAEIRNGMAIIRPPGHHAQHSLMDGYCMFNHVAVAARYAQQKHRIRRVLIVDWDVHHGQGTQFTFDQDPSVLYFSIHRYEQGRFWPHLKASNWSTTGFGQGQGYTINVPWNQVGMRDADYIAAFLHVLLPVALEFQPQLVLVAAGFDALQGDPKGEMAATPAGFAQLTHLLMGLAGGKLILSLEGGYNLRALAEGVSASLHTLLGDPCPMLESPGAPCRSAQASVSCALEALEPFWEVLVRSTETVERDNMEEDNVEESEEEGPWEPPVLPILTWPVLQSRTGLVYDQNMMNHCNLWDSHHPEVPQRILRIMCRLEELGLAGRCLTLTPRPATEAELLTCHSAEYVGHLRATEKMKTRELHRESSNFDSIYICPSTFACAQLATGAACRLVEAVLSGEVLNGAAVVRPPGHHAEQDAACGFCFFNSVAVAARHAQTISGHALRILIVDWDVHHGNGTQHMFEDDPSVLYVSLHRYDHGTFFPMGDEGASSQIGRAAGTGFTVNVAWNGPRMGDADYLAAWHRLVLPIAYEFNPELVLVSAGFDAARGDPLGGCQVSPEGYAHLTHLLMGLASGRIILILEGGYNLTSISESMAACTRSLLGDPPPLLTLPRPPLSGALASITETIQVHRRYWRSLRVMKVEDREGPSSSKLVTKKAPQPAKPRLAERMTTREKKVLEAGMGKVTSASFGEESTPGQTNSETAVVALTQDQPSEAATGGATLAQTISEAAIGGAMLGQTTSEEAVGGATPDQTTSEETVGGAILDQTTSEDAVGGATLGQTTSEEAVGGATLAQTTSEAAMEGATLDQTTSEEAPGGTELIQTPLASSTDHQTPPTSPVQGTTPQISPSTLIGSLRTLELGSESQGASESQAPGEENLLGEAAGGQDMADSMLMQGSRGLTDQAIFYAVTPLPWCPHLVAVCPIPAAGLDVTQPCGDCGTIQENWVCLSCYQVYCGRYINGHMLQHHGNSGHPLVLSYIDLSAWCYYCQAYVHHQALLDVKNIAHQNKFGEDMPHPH

Histone deacetylase 8 = target: T2, Histone deacetylase 8 (Homo sapiens, UniProt Q9BY41); test: Inhibition of recombinant HDAC8 (unknown origin) expressed in Escherichia coli BL21(DE3) after 60 mins using trichostatin A by label-free mass spectrometry-based SAMDI assay
T2 sequence (Q9BY41 whole entry): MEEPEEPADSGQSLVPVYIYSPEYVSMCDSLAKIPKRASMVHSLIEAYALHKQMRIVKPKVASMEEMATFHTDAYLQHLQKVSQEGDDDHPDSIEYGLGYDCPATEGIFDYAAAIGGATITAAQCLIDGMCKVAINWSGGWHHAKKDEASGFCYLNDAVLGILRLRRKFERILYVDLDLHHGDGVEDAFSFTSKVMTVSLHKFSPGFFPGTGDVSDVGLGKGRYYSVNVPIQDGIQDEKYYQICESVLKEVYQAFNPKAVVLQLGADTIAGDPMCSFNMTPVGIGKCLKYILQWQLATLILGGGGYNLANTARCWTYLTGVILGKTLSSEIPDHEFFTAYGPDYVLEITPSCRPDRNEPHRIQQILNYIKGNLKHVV

Histone deacetylase 1 [2] = target: T3, Histone deacetylase 1 (Homo sapiens, UniProt Q13547); test: Inhibition of recombinant HDAC1 (unknown origin) expressed in Escherichia coli BL21(DE3) at 10 uM after 60 mins using trichostatin A by label-free mass spectrometry-based SAMDI assay
T3 sequence (Q13547 whole entry): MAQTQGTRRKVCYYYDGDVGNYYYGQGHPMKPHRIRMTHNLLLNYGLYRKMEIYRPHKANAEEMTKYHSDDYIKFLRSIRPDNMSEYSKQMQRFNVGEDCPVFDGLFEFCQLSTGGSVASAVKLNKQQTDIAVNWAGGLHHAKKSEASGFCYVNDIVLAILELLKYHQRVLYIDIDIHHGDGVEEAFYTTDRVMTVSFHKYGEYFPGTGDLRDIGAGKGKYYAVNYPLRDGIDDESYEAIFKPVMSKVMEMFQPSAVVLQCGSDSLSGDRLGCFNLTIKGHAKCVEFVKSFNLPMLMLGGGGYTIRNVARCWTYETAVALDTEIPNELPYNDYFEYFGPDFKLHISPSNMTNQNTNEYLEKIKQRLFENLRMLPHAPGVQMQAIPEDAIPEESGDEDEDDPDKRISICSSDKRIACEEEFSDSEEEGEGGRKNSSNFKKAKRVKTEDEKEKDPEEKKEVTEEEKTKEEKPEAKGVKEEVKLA

Histone deacetylase 1 [3] = target: T3, Histone deacetylase 1; test: Inhibition of recombinant HDAC1 (unknown origin) expressed in Escherichia coli BL21(DE3) after 60 mins using trichostatin A by label-free mass spectrometry-based SAMDI assay
[4] = Inhibition of NTHi-induced NF-kappaB activation in human BEAS-2B cells treated 1 hr before NTHi stimulation measured after 5 hrs by luciferase assay; type: cell-based
Homo sapiens = organism: Homo sapiens; conditions: at 1 µM
BEAS-2B [5] = test: Antiinflammatory activity in human BEAS2B cells assessed as inhibition of NTHi-induced IL-1beta mRNA expression at 1 uM treated 2 hrs before NTHi stimulation measured after 1.5 hrs by Q-PCR analysis; type: functional, cell-based
Procedure, shortened: (§1)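 BEAS-2B cells pretreated 2 h with inhibitor at 1 μM, then stimulated 1.5 h with NTHi; PBS-treated cells as unstimulated control. Total RNA isolated with TRIzol, reverse transcribed, and TNF-α, IL-1α, IL-1β mRNA quantified by SYBR Green real-time PCR with 500 nM primers, reactions in triplicate; mean of n=3, representative of three independent experiments.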

Vero = test: Cytotoxicity against African green monkey Vero cells after 72 hrs by MTS assay; type: cell-based; conditions: Chlorocebus sabaeus
Procedure, shortened: (§2)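 Cells kept in DMEM with 10% FBS and 1% penicillin-streptomycin, seeded in 96-well plates for 24 h, then exposed to a range of drug concentrations for 72 h at 0.1% DMSO; viability read by MTS assay per manufacturer's protocol.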

BEAS-2B [6] = test: Antiinflammatory activity in human BEAS2B cells assessed as inhibition of NTHi-induced TNFalpha mRNA expression at 1 uM treated 2 hrs before NTHi stimulation measured after 1.5 hrs by Q-PCR analysis; type: functional, cell-based; procedure, shortened: as §1
MCF7 = test: Cytotoxicity against human MCF7 cells after 72 hrs by MTS assay; type: functional, cell-based; procedure, shortened: as §2
A549 = test: Cytotoxicity against human A549 cells after 72 hrs by MTS assay; type: functional, cell-based; procedure, shortened: as §2
BEAS-2B [7] = test: Antiinflammatory activity in human BEAS2B cells assessed as inhibition of NTHi-induced IL-1alpha mRNA expression at 1 uM treated 2 hrs before NTHi stimulation measured after 1.5 hrs by Q-PCR analysis; type: functional, cell-based; procedure, shortened: as §1
[8] = Homo sapiens, BEAS-2B, read-out: IC50
[9] = Homo sapiens, MCF7, 72 h, read-out: IC50
[10] = Homo sapiens, A549, 72 h, read-out: IC50

Row | inhibition (Histone deacetylase 1 [2]) [%] | SMILES | IC50 [1] [nM] | IC50 (Histone deacetylase 8) [nM] | IC50 (Histone deacetylase 1 [3]) [nM] | IC50 [4, 8] [nM] | Imax (Homo sapiens) [%] | inhibition (BEAS-2B [5]) | IC50 (Vero) [nM] | inhibition (BEAS-2B [6]) | IC50 (MCF7; [9]) [nM] | IC50 (A549; [10]) [nM] | inhibition (BEAS-2B [7]) | IC50 [4] | IC50 (MCF7; mcf7) | IC50 (A549; a549)
1 | 27 | CC[C@H]1OC(=O)[C@H](C)[C@@H](O[C@@H]2C[C@](C)(OC)[C@@](O)(CN(C)Cc3ccc(-c4cn(CCCC(=O)NO)nn4)cc3)[C@@H](C)O2)[C@@H](C)[C@@H](O[C@H]2O[C@@H](C)C[C@@H](N(C)C)[C@@H]2O)[C@](C)(OC)C[C@@H](C)C(=O)[C@H](C)[C@H](O)[C@]1(C)O | 361 | 2530 | > 10000 | – | – | – | – | – | – | – | – | – | – | –
2 | – | CC[C@H]1OC(=O)[C@H](C)[C@@H](O[C@@H]2C[C@](C)(OC)[C@H](O)[C@@H](C)O2)[C@@H](C)[C@@H](O[C@H]2O[C@@H](C)C[C@@H](N(C)Cc3ccc(-c4cn(CCCCCC(=O)NO)nn4)cc3)[C@@H]2O)[C@](C)(OC)C[C@@H](C)C(=O)[C@H](C)[C@H](O)[C@]1(C)O (stereo in doubt) | 3.61 | 1180 | 533 | 785 | 45.1 | – | – | – | – | – | – | – | – | –
3 | – | CC[C@@H]1OC(=O)[C@@H](C)[C@H](O[C@H]2C[C@@](C)(OC)[C@@H](O)[C@H](C)O2)[C@@H](C)[C@H](O[C@H]2O[C@@H](C)C[C@@H](N(C)C)[C@@H]2O)[C@](C)(O)C[C@H](C)CN(Cc2ccc(-c3cn(CCCCCCC(=O)NO)nn3)cc2)[C@H](C)[C@H](O)[C@@]1(C)O | 4.72 | 1700 | 16.1 | 244 | 31.4 | Active | 6660 | Active | 6300 | 8280 | Active | – | – | –
4 | – | CC[C@H]1OC(=O)[C@@H](C)[C@H](O[C@H]2C[C@@](C)(OC)[C@@H](O)[C@H](C)O2)[C@H](C)[C@H](O[C@H]2O[C@@H](C)C[C@@H](N(C)Cc3ccc(-c4cn(CCCCCCC(=O)NO)nn4)cc3)[C@@H]2O)[C@@](C)(O)C[C@H](C)CN(C)[C@@H](C)[C@H](O)[C@@]1(C)O (stereo in doubt) | 7.29 | 314 | 68.6 | 280 | 41.4 | – | 5900 | – | 4080 | 2320 | – | – | – | –
5 | – | CC[C@@H]1OC(=O)[C@@H](C)[C@H](O[C@H]2C[C@@](C)(OC)[C@@H](O)[C@H](C)O2)[C@H](C)[C@H](O[C@@H]2O[C@H](C)C[C@H](N(C)Cc3ccc(-c4cn(CCCCCCC(=O)NO)nn4)cc3)[C@H]2O)[C@@](C)(OC)C[C@H](C)C(=O)[C@@H](C)[C@@H](O)[C@@]1(C)O (stereo in doubt) | 6.67 | 713 | 207 | 243 | 35.9 | – | 4900 | – | 2860 | 2290 | – | – | – | –
6 | – | CC[C@H]1OC(=O)[C@H](C)C(=O)[C@H](C)[C@@H](O[C@@H]2O[C@H](C)C[C@H](N(C)Cc3cccc(-c4cn(CCCCCC(=O)NO)nn4)c3)[C@H]2O)[C@@](C)(OC)C[C@@H](C)C2=NCCN3C(=O)O[C@@]1(C)[C@H]3[C@H]2C | 17.5 | 3230 | 109 | – | 71 | – | – | – | – | – | – | Not Active | Not Active | Not Active
